Only some compounds are listed: those with a hit (about 3% of all), similar ones and a draw of the others.
TMEM16A inh = blocks the mouse calcium-activated chloride channel TMEM16A; Q8BHY3; normalized B-score (activity score, 25-100; higher = stronger inhibition) at 10 µM; HEK293 TMEM16A/YFP iodide influx fluorescence, ionomycin; 1.2% of 310,000 active;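 active = ratio plate-corrected score three or more library SD toward inhibition, starting fluorescence score within five deviations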;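 also: score derived from kinetic fluorescence span divided by baseline fluorescence per well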
Kir21 block = blocks the mouse Kir2.1 inward-rectifier potassium channel | P35561 | HEK293-Kir2.1, FluxOR thallium flux fluorescence; hits give low values | AID 1672 | 0.85% of 310,000 active | B-score at 10 µM;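 active = fluorescence ratio B-score at or below minus 3 SD of library scores, with starting-brightness B-score within 2 SD, cut at about -4.2 in these data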;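 also: channel flux triggered by added potassium and thallium sulfate stimulus; B-score of peak minus minimum fluorescence over baseline after thallium stimulus; more negative B-score means stronger Kir2.1 block with less thallium influx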
SR-BI uptake up = enhances SR-BI lipid uptake from DiI-HDL; CHO ldlA[mSR-BI] cells, DiI-HDL uptake fluorescence, 3 h; 100 = double the neutral-control signal; activation, % at 12.5 µM; 0.096% of 320,000 active; AID 504775;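 active = mean replicate activation of at least 60% and every replicate at or above 60%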;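 also: 0% = median plate neutral-control signal and 100% = twice that signal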
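system = CHO ldlA[mSR-BI] cells, LDL receptor-null, SR-BI overexpressing | medium = Ham's F12 with 0.5% BSA, HEPES 25 mM, pH 7.4 | probe or stimulus = DiI-HDL 10 µg/mL | compound dosing = single-point compound dose | incubation = compound exposure 3 h, 37 °C | technique = DiI fluorescence, bottom read | read-out = cell-associated DiI fluorescence as measure of HDL uptake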
FID counter = counter-screen for HCV NS3 helicase inhibitors: DNA intercalator displacement; DNA fluorescent intercalator displacement, fluorescence; inhibition, % at 7.9 µM; 0.17% of 290,000 active; AID 1845; in the data active = inhibition above about 37%;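 also: 0% = vehicle and 100% = reference compound; higher means more ethidium bromide displaced from hairpin DNA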
TMEM16A act = activators or potentiators of mouse TMEM16A chloride channel. B-score at 10 µM. HEK293 TMEM16A/YFP-H148Q/I152L, iodide quench fluorescence; hits give low values. 0.3% of 340,000 active. AID 623877. Q8BHY3;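 active = fluorescence-ratio B-score plate-corrected deviation score at least 3 library SD below zero, with starting fluorescence score within 5 deviations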;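 also: channel opened by trigger with iodide after compound preincubation; score built on the fluorescence ratio of max minus min over baseline; more negative score means more quench and so TMEM16A activation or potentiation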
SR-BI DiI inh = mouse SR-BI HDL lipid transfer inhibition. Q61009. ldlA[mSR-BI] CHO cells, DiI-HDL uptake fluorescence, 3 h. inhibition, % at 12.5 µM. 0.96% of 320,000 active. AID 488896;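 active = mean replicate inhibition of at least 70% and a set share of replicates each scoring 70 or more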;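 also: 0% = median of neutral control wells and 100% = median of positive control wells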
Target sequence (Q61009 whole entry, looked up): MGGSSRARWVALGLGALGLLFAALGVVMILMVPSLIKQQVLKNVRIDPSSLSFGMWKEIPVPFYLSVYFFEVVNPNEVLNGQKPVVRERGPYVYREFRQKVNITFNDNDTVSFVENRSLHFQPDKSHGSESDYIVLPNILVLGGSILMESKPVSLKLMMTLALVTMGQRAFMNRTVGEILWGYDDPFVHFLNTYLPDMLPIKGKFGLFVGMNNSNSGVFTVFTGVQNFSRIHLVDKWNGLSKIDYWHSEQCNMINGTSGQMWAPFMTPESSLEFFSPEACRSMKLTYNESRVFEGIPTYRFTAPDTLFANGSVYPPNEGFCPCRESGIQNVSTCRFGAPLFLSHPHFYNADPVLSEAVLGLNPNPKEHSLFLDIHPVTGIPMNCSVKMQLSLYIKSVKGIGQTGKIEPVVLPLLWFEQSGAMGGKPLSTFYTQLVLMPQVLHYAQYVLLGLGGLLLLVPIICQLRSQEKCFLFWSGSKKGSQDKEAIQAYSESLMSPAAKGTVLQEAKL
The depositor's hits bear a star.

What do the screens show for `CCOC(=O)c1c(C)[nH]c(C(=O)CC(=O)OC)c1C`?
TMEM16A inh: inactive; Kir21 block: 0.15; SR-BI uptake up: 38; FID counter: 1; TMEM16A act: inactive; SR-BI DiI inh: -38

Results for COc1cc(/C=C2/C(=N)N3C(SC)=NSC3=NC2=O)ccc1OC(=O)c1ccco1 ?
TMEM16A inh: inactive; Kir21 block: -4.6*; SR-BI uptake up: -2; FID counter: -16; TMEM16A act: inactive; SR-BI DiI inh: 2

What do the screens show for `COCC1=C(C(=O)OC(C)OC(=O)OC(C)C)N2C(=O)[C@@H](NC(=O)/C(=N\OC)c3csc(N)n3)[C@H]2SC1` (stereo partly specified)?
TMEM16A inh: inactive; Kir21 block: 0.98; SR-BI uptake up: -88; TMEM16A act: inactive; SR-BI DiI inh: 88*

How did COc1ccc(N2CCN(S(=O)(=O)CCNC(=O)C3CC(=O)N(c4ccccc4)C3)CC2)cc1 (stereo unspecified) do in these assays?
TMEM16A inh: inactive; Kir21 block: -0.73; SR-BI uptake up: 7; FID counter: -6; TMEM16A act: inactive; SR-BI DiI inh: -7

What do the screens show for `CC1CCC(C(C)C)C(OC(=O)C2=C3c4ccccc4S(=O)(=O)N3CC2)C1` (stereo unspecified)?
TMEM16A inh: inactive; Kir21 block: 0.72; SR-BI uptake up: -71; FID counter: -3; TMEM16A act: inactive; SR-BI DiI inh: 71*

How did Fc1cccc(Cl)c1Cn1nnc(-c2ccc3c(c2)OCO3)n1 do in these assays?
TMEM16A inh: inactive; Kir21 block: 1.1; FID counter: -4; TMEM16A act: inactive

How did O=C(CSc1ncn[nH]1)Nc1ccccc1Sc1ccc(Cl)cc1 do in these assays?
TMEM16A inh: inactive; Kir21 block: -4.7*; SR-BI uptake up: 10; FID counter: -13; TMEM16A act: inactive; SR-BI DiI inh: -10

Results for CCOC(=O)CCNC(=O)N1CCC(CCOc2ccccc2)(C(=O)OCC)CC1 ?
TMEM16A inh: inactive; Kir21 block: 2.4; SR-BI uptake up: 18; FID counter: -39; TMEM16A act: inactive; SR-BI DiI inh: -18

What do the screens show for `CCc1ccc(C2C(C#N)=C(N)C(C#N)(C#N)C3=CCC(C(C)(C)C)CC32)cc1` (stereo unspecified)?
TMEM16A inh: inactive; Kir21 block: -6.6*; SR-BI uptake up: 16; FID counter: -40; TMEM16A act: inactive; SR-BI DiI inh: -16

What do the screens show for `Nc1nc(=S)ss1`?
SR-BI uptake up: -2; TMEM16A act: inactive; SR-BI DiI inh: 2

Results for CCC(=O)NC(NC(=S)Nc1cccc2cccnc12)C(Cl)(Cl)Cl (stereo unspecified) ?
TMEM16A inh: inactive; Kir21 block: -0.9; SR-BI uptake up: -37; FID counter: -4; TMEM16A act: inactive; SR-BI DiI inh: 37

What do the screens show for `CC12CCC(C(=O)N(CSC(=S)N/N=C\c3ccccc3O)C1=O)C2(C)C` (stereo unspecified)?
TMEM16A inh: inactive; Kir21 block: 0.09; SR-BI uptake up: -104; FID counter: -29; TMEM16A act: inactive; SR-BI DiI inh: 104*

What do the screens show for `CN(C)CCNC(=O)c1ccc(Sc2ccc(Br)cc2)c([N+](=O)[O-])c1`?
TMEM16A inh: inactive; Kir21 block: -1.7; SR-BI uptake up: -9; FID counter: 39*; TMEM16A act: inactive; SR-BI DiI inh: 9

Results for O=C(Nc1ccccc1)c1ccc(Nc2c([N+](=O)[O-])cc([N+](=O)[O-])c3ccccc23)cc1 ?
TMEM16A inh: inactive; Kir21 block: -0.31; SR-BI uptake up: -88; FID counter: 1; TMEM16A act: inactive; SR-BI DiI inh: 88*

Results for CSC1=NSC2=NC(=O)/C(=C\c3cccs3)C(=N)N12 ?
TMEM16A inh: 100*; Kir21 block: 2.6; SR-BI uptake up: 12; FID counter: -2; TMEM16A act: inactive; SR-BI DiI inh: -12

How did Cc1nc2c(-c3ccc(F)cc3)c(C)nn2c(C)c1CCC(=O)NC(C)CCc1ccco1 (stereo unspecified) do in these assays?
TMEM16A inh: inactive; Kir21 block: 0.02; SR-BI uptake up: -63; FID counter: -32; TMEM16A act: inactive; SR-BI DiI inh: 63

Results for Cc1cccc(N2C(=O)CC(SC(=Nc3ccccc3)Nc3ccccc3)C2=O)c1 (stereo unspecified) ?
TMEM16A inh: inactive; Kir21 block: -0.7; SR-BI uptake up: -74; FID counter: -18; TMEM16A act: inactive; SR-BI DiI inh: 74*

What do the screens show for `COc1ccc(/C=N\NC(=O)c2cc(O)c(O)c(O)c2)cc1COc1ccc(C(=O)OCC(C)C)cc1`?
TMEM16A inh: inactive; Kir21 block: 0.54; SR-BI uptake up: -79; FID counter: -16; TMEM16A act: inactive; SR-BI DiI inh: 79*

What do the screens show for `CC(C)Cn1cnc2c(c(-c3ccccc3)c(-c3ccccc3)n2Cc2ccco2)c1=N`?
TMEM16A inh: inactive; Kir21 block: -9.7*; SR-BI uptake up: 17; FID counter: 20; TMEM16A act: inactive; SR-BI DiI inh: -17

What do the screens show for `CC1(C)Cc2ccccc2-c2nnc(SCC(=O)N3CCN(c4ccccc4)CC3)n21`?
TMEM16A inh: 25*; Kir21 block: 0; SR-BI uptake up: -19; FID counter: -24; TMEM16A act: inactive; SR-BI DiI inh: 19

Results for Brc1ccccc1-c1nnc(SCc2nc3ccccc3s2)o1 ?
TMEM16A inh: 25*; Kir21 block: -0.98; SR-BI uptake up: 0; FID counter: -23; TMEM16A act: inactive; SR-BI DiI inh: 0

How did Cc1cc(C)c(S(=O)(=O)Nc2cc(C)on2)c(C)c1 do in these assays?
TMEM16A inh: inactive; Kir21 block: -0.93; SR-BI uptake up: 21; FID counter: -11; TMEM16A act: inactive; SR-BI DiI inh: -21

Results for C=CCn1cccc(C(=O)Nc2ccc(OCC)cc2)c1=O ?
TMEM16A inh: inactive; Kir21 block: 1.1; SR-BI uptake up: -18; FID counter: -26; TMEM16A act: inactive; SR-BI DiI inh: 18

How did Cc1ccc(C)c(C(=O)NCCN(C)C)c1 do in these assays?
TMEM16A inh: inactive; Kir21 block: -0.53; SR-BI uptake up: 7; FID counter: -8; TMEM16A act: inactive; SR-BI DiI inh: -7

Results for COc1ccccc1N(C)S(=O)(=O)c1ccc(C(=O)Nc2ccc(N3CCOCC3)cc2)cc1 ?
TMEM16A inh: inactive; Kir21 block: 0.28; SR-BI uptake up: -54; FID counter: -23; TMEM16A act: inactive; SR-BI DiI inh: 54

What do the screens show for `Cc1nc2c(-c3ccccc3)c(C)nn2c(C)c1CCC(=O)NCc1ccco1`?
TMEM16A inh: inactive; FID counter: -19; TMEM16A act: inactive

Source: PubChem BioAssay (several laboratories)
